Experiments:
Adenosine receptor A2a = Adenosine receptor A2a (Homo sapiens, UniProt P29274); assay: Displacement of [3H]NECA from human cloned adenosine A2A receptor expressed in CHO cells at 10 uM; assay type: cell-based
How it was run: (§1)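 CHO cell membranes stably expressing hA1 or hA2A; radioligands [3H]DPCPX (hA1, Kd 3 nM) and [3H]NECA (hA2A, Kd 30 nM). IC50 from five displacer concentrations in triplicate, nonlinear regression; Ki by Cheng–Prusoff; four separate assays. Single-point values as percent inhibition of specific binding at 10 μM.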

Adenosine receptor A3 [1] = target: T1, Adenosine receptor A3 (Homo sapiens, UniProt P0DMS8); assay: Antagonist activity at human adenosine A3 receptor expressed in CHO cells assessed as blockade of NECA-mediated inhibition of forskolin-stimulated cAMP accumulation; assay type: functional, cell-based
T1 sequence (P0DMS8 whole entry): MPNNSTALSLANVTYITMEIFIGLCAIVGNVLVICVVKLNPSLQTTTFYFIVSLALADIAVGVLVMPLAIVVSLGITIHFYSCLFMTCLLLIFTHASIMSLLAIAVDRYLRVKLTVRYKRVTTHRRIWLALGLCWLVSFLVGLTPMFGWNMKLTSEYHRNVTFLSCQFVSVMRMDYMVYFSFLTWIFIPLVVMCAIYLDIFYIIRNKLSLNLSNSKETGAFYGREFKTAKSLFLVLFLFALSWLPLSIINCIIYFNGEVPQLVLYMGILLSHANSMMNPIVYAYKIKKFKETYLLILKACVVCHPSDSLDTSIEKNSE
How it was run: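 CHO cells stably expressing hA3, plated 48 h, preincubated 15 min at 37 °C with Ro 20-1724 (20 μM) and adenosine deaminase (1 U/mL). Compound (1 nM–10 μM; DMSO stock diluted in water) added 15 min before 100 nM NECA, with 1 μM forskolin stimulation. Lysis in 0.4 N HCl; cAMP by competitive protein binding with [3H]cAMP. EC50 by sigmoid nonlinear regression; three experiments.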

Adenosine receptor A1 [2] = target: T2, Adenosine receptor A1 (Rattus norvegicus, UniProt P25099); assay: Displacement of [3H]DPCPX from adenosine A1 receptor in Wistar rat brain membrane; assay type: cell membranes
T2 sequence (P25099 whole entry): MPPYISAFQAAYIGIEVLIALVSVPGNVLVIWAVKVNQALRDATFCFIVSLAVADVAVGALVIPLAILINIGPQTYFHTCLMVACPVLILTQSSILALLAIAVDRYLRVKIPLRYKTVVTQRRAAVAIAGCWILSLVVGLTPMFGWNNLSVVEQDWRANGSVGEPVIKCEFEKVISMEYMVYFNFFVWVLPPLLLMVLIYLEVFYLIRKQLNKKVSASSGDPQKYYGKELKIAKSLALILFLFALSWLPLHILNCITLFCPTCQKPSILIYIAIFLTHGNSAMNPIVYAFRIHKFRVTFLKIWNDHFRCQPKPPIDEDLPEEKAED
How it was run: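 Nonspecific binding defined with 20 μM R-PIA. Filtration on GF/C filters. IC50 by nonlinear regression over five displacer concentrations in triplicate; Ki via Cheng–Prusoff.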

Adenosine receptor A3 [3] = target: T1, Adenosine receptor A3; assay: Displacement of [125I]AB-MECA from human cloned adenosine A3 receptor expressed in CHO cells; assay type: cell-based
[4] = target: Adenosine receptor A2a (Rattus norvegicus) (UniProt P30543); assay: Displacement of [3H]CGS21680 adenosine A2A receptor in Wistar rat brain membrane at 10 uM; assay type: cell membranes
Adenosine receptor A1 [5] = target: T3, Adenosine receptor A1 (Bos taurus, UniProt P28190); assay: Displacement of [3H]DPCPX from bovine brain cortical membrane adenosine A1 receptor
T3 sequence (P28190 whole entry): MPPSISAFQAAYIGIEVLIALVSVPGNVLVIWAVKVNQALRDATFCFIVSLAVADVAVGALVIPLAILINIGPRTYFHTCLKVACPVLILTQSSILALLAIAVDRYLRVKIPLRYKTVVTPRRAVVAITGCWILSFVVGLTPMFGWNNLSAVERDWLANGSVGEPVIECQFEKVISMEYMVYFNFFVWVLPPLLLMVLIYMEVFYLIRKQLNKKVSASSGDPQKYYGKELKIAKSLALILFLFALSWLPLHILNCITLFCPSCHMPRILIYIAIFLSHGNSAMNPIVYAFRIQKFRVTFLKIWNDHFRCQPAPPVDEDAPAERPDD

Hippocampus [6] = assay: Neuroprotective effect against 30-mins oxygen-glucose deprivation triggered neuronal injury in Wistar rat hippocampus CA1 region assessed as delay in anoxic depolarization latency at 10 nM relative to control; assay type: functional
How it was run: (§2)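 Rat hippocampal slices; CA1 stratum radiatum stimulated (80 μs, 0.066 Hz) with fEPSP at 40–50% of maximum, amplitude expressed as percent of 5 min pre-OGD baseline. OGD: glucose-free aCSF gassed 95% N2/5% CO2 for 7 or 30 min, then reperfusion with oxygenated glucose aCSF. Compound 10 nM (DMSO stock diluted in aCSF) applied 15 min before, during and 5 min after OGD. Anoxic depolarization recorded as negative dc shift, latency from OGD onset; unpaired two-tailed t test.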

[7] = target: T4, Adenosine receptor A3 (Rattus norvegicus) (UniProt P28647); assay: Displacement of [125I]AB-MECA from Wistar rat adenosine A3 receptor expressed in HEK293/EBNA cells by gamma-scintillation spectrometry at 1 uM; assay type: cell-based
T4 sequence (whole entry): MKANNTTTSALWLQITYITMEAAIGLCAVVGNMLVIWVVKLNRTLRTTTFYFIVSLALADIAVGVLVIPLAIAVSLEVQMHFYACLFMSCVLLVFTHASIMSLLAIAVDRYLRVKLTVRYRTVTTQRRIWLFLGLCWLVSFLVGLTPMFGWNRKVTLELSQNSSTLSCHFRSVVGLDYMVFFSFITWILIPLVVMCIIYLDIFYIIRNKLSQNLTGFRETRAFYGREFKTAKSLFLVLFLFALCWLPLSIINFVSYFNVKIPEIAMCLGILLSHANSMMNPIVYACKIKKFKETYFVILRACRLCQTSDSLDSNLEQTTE

Bos taurus = species on record: Bos taurus; assay: Displacement of [3H]CGS 21680 from bovine striatal membrane adenosine A2A receptor at 20 uM
How it was run: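 IC50 from five concentrations in triplicate, nonlinear regression; Ki via Cheng–Prusoff from four assays. Single-point values as percent inhibition at 20 μM.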

Hippocampus [8] = assay: Neuroprotective effect against 7-mins oxygen-glucose deprivation triggered neuronal injury in Wistar rat hippocampal CA1 region assessed as recovery of field excitatory post synaptic potential at 10 nM relative to control; assay type: functional; how it was run: as §2
[9] = target: T5, Adenosine receptor A1 (Homo sapiens) (UniProt P30542); assay: Displacement of [3H]DPCPX from human cloned adenosine A1 receptor expressed in CHO cells at 10 uM; assay type: cell-based; how it was run: as §1
T5 sequence (whole entry): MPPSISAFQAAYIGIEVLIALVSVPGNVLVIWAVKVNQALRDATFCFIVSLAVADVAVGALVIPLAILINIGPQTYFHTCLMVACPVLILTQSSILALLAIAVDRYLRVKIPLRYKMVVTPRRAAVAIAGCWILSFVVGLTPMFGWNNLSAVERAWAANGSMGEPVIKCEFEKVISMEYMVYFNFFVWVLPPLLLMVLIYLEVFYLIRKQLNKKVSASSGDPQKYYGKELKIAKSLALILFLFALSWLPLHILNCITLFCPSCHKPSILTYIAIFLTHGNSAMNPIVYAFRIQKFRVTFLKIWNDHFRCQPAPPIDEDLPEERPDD

Chain of Adenosine receptor A2a (Rattus norvegicus) (P30543 whole entry): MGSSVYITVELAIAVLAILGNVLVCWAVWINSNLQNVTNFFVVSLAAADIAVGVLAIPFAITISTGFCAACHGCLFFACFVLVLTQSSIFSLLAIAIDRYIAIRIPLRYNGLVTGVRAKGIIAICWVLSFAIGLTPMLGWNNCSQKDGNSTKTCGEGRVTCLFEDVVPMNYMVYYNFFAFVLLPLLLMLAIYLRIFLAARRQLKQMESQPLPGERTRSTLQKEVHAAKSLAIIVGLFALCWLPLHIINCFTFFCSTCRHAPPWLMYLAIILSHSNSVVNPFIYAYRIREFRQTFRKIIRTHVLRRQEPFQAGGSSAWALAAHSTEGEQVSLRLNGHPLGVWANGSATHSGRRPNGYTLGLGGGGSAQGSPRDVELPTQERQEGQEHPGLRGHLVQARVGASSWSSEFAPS
Chain of Adenosine receptor A2a (P29274 whole entry): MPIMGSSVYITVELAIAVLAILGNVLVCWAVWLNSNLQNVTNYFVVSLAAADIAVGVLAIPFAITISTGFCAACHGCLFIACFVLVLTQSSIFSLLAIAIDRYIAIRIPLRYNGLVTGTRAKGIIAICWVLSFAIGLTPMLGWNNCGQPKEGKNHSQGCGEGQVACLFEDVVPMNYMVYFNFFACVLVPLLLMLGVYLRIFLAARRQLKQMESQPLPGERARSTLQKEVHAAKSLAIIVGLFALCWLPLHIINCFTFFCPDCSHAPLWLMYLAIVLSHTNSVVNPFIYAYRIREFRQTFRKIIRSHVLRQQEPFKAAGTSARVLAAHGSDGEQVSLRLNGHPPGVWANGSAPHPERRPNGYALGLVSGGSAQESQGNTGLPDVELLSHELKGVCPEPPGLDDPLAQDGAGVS

Compound: COc1ccc(-n2nc3c(NC(=O)c4ccccc4)nc4ncccc4n3c2=O)cc1
- Activity (Adenosine receptor A2a): 27%
- EC50 (Adenosine receptor A3 [1]): 36.3 nM
- Ki (Adenosine receptor A1 [2]): 587 nM
- Ki (Adenosine receptor A3 [3]): 4.54 nM
- Activity [4]: 34%
- Ki (Adenosine receptor A1 [5]): 355 nM
- Activity (Hippocampus [6]): 8.9
- Activity [7]: 0%
- Activity (Bos taurus): 7%
- Activity (Hippocampus [8]): 77.6%
- Activity [9]: 38%

Reference: ChEMBL document CHEMBL1153402, “Pyrido[2,3-e]-1,2,4-triazolo[4,3-a]pyrazin-1-one as a new scaffold to develop potent and selective human A3 adenosine receptor antagonists. Synthesis, pharmacological evaluation, and ligand-receptor modeling studies” (J Med Chem, 2009)
